Assay results: ChEMBL document CHEMBL6134787, “Fexinidazole optimization: enhancing anti-leishmanial profile, metabolic stability and hERG safety” (RSC Med Chem, 2024)
The source made the active and inactive calls. The calls are words filed in the database; no cut-off is given here.

Assays:
Leishmania donovani [1] = assay: Antileishmanial activity against miltefosine resistant Leishmania donovani HU3MILR40 promastigotes […] assessed as inhibition of parasite growth incubated for 72 hrs by automatic microtiter plate reader analysis; type: functional, organism-based
How it was run: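 Promastigote (free parasite) assay: Schneider's Drosophila medium with 4 mM glutamine, 25 μg mL−1 gentamicin, 10% heat-inactivated FBS, pH 6.9, 27 °C. 1.5 × 10^5 promastigotes per well exposed to a concentration series for 72 h at 27 °C.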

[2] = target: T1, Voltage-gated inwardly rectifying potassium channel KCNH2 (Homo sapiens, UniProt Q12809); assay: Inhibition of human ERG stably overexpressed in HEK293 cells incubated for 30 mins by FLIPR assay; type: toxicity, cell-based; details: human, hek293, 0.5 h; time 30 min
[3] = Metabolic stability in rat liver S9 fraction assessed as compound remaining at 20 uM measured after 32 mins in presence of NADP and GSH by HPLC analysis; type: ADME, subcellular; details: read-out: Stability
How it was run: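 Rat liver S9 (final 4 mg/mL) in 50 mM phosphate pH 7.4 with NADPH-regenerating system (0.3 mM NADP+, 5.3 mM glucose-6-phosphate, G6PDH), 10 mM MgCl2 and 5 mM EDTA. Pre-warmed 10 min at 37 °C, then 20 μM compound and 5.5 μM GSH added. Samples taken at 0, 16 and 32 min were quenched in ice-cold acetonitrile. HPLC (254/280 nm) peak area was expressed relative to 0 min.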

[4] = Cytotoxicity against mouse L929 cells assessed as inhibition of cell growth incubated for 72 hrs by MTS assay; type: toxicity, cell-based
How it was run: (§1)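 Cells in DMEM + 10% heat-inactivated FBS with penicillin/streptomycin at 37 °C, 5% CO2. They were seeded at 1 × 10^4/well and incubated with a concentration series for 72 h at 37 °C. Viability was read by MTS/PMS assay at 490 nm and IC50 derived.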

[5] = Hepatotoxicity against human HepG2 cells assessed as reduction in cell viability at 125 uM incubated for 24 hrs by MTT assay; type: toxicity, cell-based; details: hepg2, 24 h
How it was run: (§2)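 HEP-G2 cells in RPMI 1640 + 10% heat-inactivated FBS, penicillin/streptomycin. Seeded at 15 000/well and attached 24 h at 37 °C, 5% CO2. Compounds were serially diluted in DMSO, with 24 or 48 h exposure. MTT (2.5 mg/mL solution) was added for 4 h, formazan dissolved in DMSO and A570 read. Viability was background-corrected against DMSO-treated cell controls; mean ± SD, ≥3 experiments.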

[6] = target: T1, Voltage-gated inwardly rectifying potassium channel KCNH2; assay: (§3) Inhibition of human ERG stably overexpressed in HEK293 cells assessed as remaining activity at 6 uM incubated for 30 mins by FLIPR assay; type: toxicity, cell-based; details: hek293, 0.5 h, 6 µM
How it was run: (§4)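 HEK-293 cells stably expressing hERG, seeded at 60 000/well and grown 24 h. Compounds were added in DMSO (final 0.5%) and incubated 30 min in the dark. After 20 s baseline, Tl+ stimulus (3 mM) was added and fluorescence (ex 485/em 535 nm) recorded for 2.5 min.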

Leishmania amazonensis [7] = assay: Antileishmanial activity against wild type Leishmania amazonensis LV78 promastigotes […] assessed as inhibition of parasite growth incubated for 72 hrs by automatic microtiter plate reader analysis; type: functional, organism-based
How it was run: (§5)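 Promastigotes were grown in Schneider's medium (4 mM glutamine, gentamicin, 10% heat-inactivated FBS, pH 6.9, 27 °C). Cells were seeded at 1.5 × 10^5/well and exposed to a concentration series for 72 h at 27 °C.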

Leishmania donovani [8] = assay: Antileishmanial activity against wild type Leishmania donovani HU3 promastigotes […] assessed as inhibition of parasite growth incubated for 72 hrs by automatic microtiter plate reader analysis; type: functional, organism-based
[9] = Hepatotoxicity against mouse TAMH cells assessed as reduction in cell viability at 125 uM incubated for 24 hrs by MTT assay; type: toxicity, cell-based
How it was run: (§6)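 TAMH mouse liver cells in FCS-free DMEM/F12 with 5% PANEXIN NTA, 10 mM nicotinamide and gentamicin. Seeded at 20 000/well and attached 24 h at 37 °C, 5% CO2. DMSO-diluted compounds were applied for 24 or 48 h. MTT was added for 4 h, formazan dissolved in DMSO and A570 read. Viability was background-corrected and expressed relative to DMSO controls; mean ± SD, ≥3 experiments.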

RAW264.7 = assay: Cytotoxicity against mouse RAW264.7 cells assessed as inhibition of cell growth incubated for 72 hrs by MTS assay; type: functional, cell-based; details: RAW264.7, 72 h; how it was run: as §1
Leishmania major = assay: Antileishmanial activity against wild type Leishmania major FV1 promastigotes […] assessed as inhibition of parasite growth incubated for 72 hrs by automatic microtiter plate reader analysis; type: functional, organism-based; how it was run: as §5
[10] = Metabolic stability in rat liver microsome assessed as compound remaining at 20 uM measured after 32 mins in presence of NADP and GSH by HPLC analysis; type: ADME; details: liver microsomes, read-out: Stability
How it was run: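 Rat liver microsomes (final 2 mg/mL) in 50 mM phosphate pH 7.4 with 0.3 mM NADP+, 5.3 mM glucose-6-phosphate, G6PDH, 10 mM MgCl2 and 5 mM EDTA. 20 μM compound added at 37 °C. Aliquots at 0, 16 and 32 min were quenched in ice-cold acetonitrile and centrifuged. HPLC peak area at 254/280 nm was expressed relative to 0 min.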

[11] = Hepatotoxicity against mouse TAMH cells assessed as cell viability at 7.8 to 125 uM incubated for 24 to 48 hrs by MTT assay; type: toxicity, cell-based; details: dose lower 7.8 µM, time lower 24 hrs, dose upper 125 µM, time upper 48 hrs, read-out: Activity; how it was run: as §6
Leishmania braziliensis [12] = assay: Antileishmanial activity against wild type Leishmania braziliensis UA847 promastigotes […] assessed as inhibition of parasite growth incubated for 72 hrs by automatic microtiter plate reader analysis; type: functional, organism-based; how it was run: as §5
Leishmania donovani [13] = assay: Antileishmanial activity against miltefosine resistant Leishmania donovani HU3MILR40 amastigotes infected in mouse peritoneal macrophage assessed as inhibition of parasite growth incubated for 72 hrs by giemsa staining based analysis; type: functional, organism-based
How it was run: (§7)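 Mouse peritoneal macrophages in DMEM + 10% heat-inactivated FBS, penicillin/streptomycin; 1 × 10^5 cells per well on coverslips, adhered overnight at 37 °C, 5% CO2, non-adherent cells washed off. Infected overnight with late-log promastigotes at parasite:macrophage 40:1. Compound exposure 72 h at 37 °C; Giemsa stain, amastigotes per 100 macrophages counted, IC50 derived; means ± SD of 3–4 independent experiments.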

[14] = Cytotoxicity against mouse peritoneal macrophage assessed as inhibition of cell growth incubated for 72 hrs by giemsa staining based analysis; type: toxicity; details: peritoneal macrophages
Leishmania braziliensis [15] = assay: Antileishmanial activity against wild type Leishmania braziliensis UA847 amastigotes infected in mouse peritoneal macrophage assessed as inhibition of parasite growth incubated for 72 hrs by giemsa staining based analysis; type: functional, organism-based
How it was run: (§8)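 Mouse peritoneal macrophages (1 × 10^5/well on coverslips, DMEM + 10% heat-inactivated FBS, penicillin/streptomycin) adhered overnight at 37 °C, 5% CO2. They were infected overnight with late-log promastigotes at a 20:1 parasite:macrophage ratio. Cells were then treated with compound for 72 h at 37 °C and Giemsa-stained. Amastigotes per 100 macrophages were counted to derive IC50; mean ± SD of 3–4 independent experiments.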

[16] = Selectivity ratio of IC50 for cytotoxicity against mouse peritoneal macrophage assessed as inhibition of cell growth to IC50 for antileishmanial activity against miltefosine resistant Leishmania donovani HU3MILR40 amastigotes infected in mouse peritoneal macrophage assessed as inhibition of parasite growth; type: toxicity, cell-based; details: peritoneal macrophages, read-out: Ratio IC50
Leishmania donovani [17] = assay: Antileishmanial activity against miltefosine resistant Leishmania donovani HU3MILR40 amastigotes infected in mouse peritoneal macrophage assessed as inhibition of parasite growth at 1.5 uM incubated for 72 hrs by giemsa staining based analysis; type: functional, organism-based
How it was run: (§9)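 Adherent mouse peritoneal macrophages on coverslips infected overnight with late-log HU3MILR40 promastigotes (40 parasites per macrophage), then exposed to compound at a single fixed concentration in DMEM + 10% FBS for 72 h at 37 °C. Giemsa-stained coverslips imaged at 1000×; amastigotes per 100 macrophages counted versus DMSO control; mean ± SD of three independent experiments, Student's t-test.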

Leishmania donovani [18] = assay: Antileishmanial activity against wild type Leishmania donovani HU3 amastigotes infected in mouse peritoneal macrophage assessed as inhibition of parasite growth incubated for 72 hrs by giemsa staining based analysis; type: functional, organism-based; how it was run: as §7
hERG (KCNH2) [19] = target: T2, hERG (KCNH2) (Homo sapiens, UniProt Q12809); assay: as §3; type: toxicity, cell-based; details: HEK293 cells stably overexpressing hERG, read-out: Activity; how it was run: as §4
Leishmania amazonensis [20] = assay: Antileishmanial activity against wild type Leishmania amazonensis LV78 amastigotes infected in mouse peritoneal macrophage assessed as inhibition of parasite growth incubated for 72 hrs by giemsa staining based analysis; type: functional, organism-based; how it was run: as §8
hERG (KCNH2) [21] = target: T2, hERG (KCNH2); assay: Inhibition of human ERG stably overexpressed in HEK293 cells assessed as remaining activity at 25 uM incubated for 30 mins by FLIPR assay; type: toxicity, cell-based; details: HEK293 cells stably overexpressing hERG, read-out: Activity; how it was run: as §4
[22] = Hepatotoxicity against human HepG2 cells assessed as cell viability at 125 uM incubated for 48 hrs by MTT assay; type: toxicity, cell-based; details: hepg2, 48 h, 125 µM; how it was run: as §2
[23] = Hepatotoxicity against mouse TAMH cells assessed as cell viability at 125 uM incubated for 48 hrs by MTT assay; type: toxicity, cell-based; how it was run: as §6
Leishmania donovani [24] = assay: Antileishmanial activity against miltefosine resistant Leishmania donovani HU3MILR40 amastigotes infected in mouse peritoneal macrophage assessed as inhibition of parasite growth at 20 uM incubated for 72 hrs by giemsa staining based analysis; type: functional, organism-based; how it was run: as §9

T1 sequence (Q12809 whole entry): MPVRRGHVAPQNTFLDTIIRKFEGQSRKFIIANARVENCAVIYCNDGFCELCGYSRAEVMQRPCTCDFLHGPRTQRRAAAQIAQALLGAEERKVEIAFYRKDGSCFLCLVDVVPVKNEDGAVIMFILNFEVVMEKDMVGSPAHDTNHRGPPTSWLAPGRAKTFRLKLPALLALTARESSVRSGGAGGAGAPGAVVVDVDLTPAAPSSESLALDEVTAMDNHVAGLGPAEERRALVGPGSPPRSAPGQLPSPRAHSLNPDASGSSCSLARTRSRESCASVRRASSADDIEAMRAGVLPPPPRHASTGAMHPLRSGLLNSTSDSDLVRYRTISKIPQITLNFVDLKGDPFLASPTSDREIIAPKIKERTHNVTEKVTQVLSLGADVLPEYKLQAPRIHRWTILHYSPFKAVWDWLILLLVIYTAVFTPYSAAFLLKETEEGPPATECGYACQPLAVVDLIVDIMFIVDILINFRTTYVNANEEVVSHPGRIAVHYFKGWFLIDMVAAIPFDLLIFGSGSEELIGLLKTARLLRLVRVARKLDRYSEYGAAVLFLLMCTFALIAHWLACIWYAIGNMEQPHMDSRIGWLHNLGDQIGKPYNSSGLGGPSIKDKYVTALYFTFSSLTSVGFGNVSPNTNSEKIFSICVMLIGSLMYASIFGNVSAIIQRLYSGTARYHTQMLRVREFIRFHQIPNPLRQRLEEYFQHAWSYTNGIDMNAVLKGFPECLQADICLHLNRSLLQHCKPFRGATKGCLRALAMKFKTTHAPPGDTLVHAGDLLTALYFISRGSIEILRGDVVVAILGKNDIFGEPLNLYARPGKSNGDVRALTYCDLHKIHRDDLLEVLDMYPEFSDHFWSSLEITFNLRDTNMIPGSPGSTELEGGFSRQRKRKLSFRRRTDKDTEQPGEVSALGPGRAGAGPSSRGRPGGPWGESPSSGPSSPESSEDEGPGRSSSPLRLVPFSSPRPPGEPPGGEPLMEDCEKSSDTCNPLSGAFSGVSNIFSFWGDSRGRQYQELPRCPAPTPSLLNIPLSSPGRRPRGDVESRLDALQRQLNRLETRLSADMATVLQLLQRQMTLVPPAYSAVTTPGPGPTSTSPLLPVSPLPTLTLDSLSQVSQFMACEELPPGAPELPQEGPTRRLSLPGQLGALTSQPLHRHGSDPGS
T2 sequence (Q12809 whole entry): as above

Row | Compound | IC50 (Leishmania donovani [1]) [µM] | IC25 [2] [µM] | remaining at 32 min, 20 µM [3] [%] | IC50 at 72 h [4] [µM] | IC50 (Leishmania amazonensis [7]) [µM] | IC50 (Leishmania donovani [8]) [µM] | IC50 (RAW264.7) [µM] | IC50 (Leishmania major) [µM] | remaining at 32 min, 20 µM [10] [%] | viability at up to 125 µM [11] [%] | IC50 (Leishmania braziliensis [12]) [µM] | IC50 (Leishmania donovani [13]) [µM] | IC50 at 72 h [14] [µM] | IC50 (Leishmania braziliensis [15]) [µM] | selectivity ratio [16] | Activity (Leishmania donovani [17]) | IC50 (Leishmania donovani [18]) [µM] | activity at 0.5 h, 6 µM (hERG (KCNH2) [19]) [%] | IC50 (Leishmania amazonensis [20]) [µM] | further results
1 | C[S+]([O-])c1ccc(OCC2Cn3cc([N+](=O)[O-])nc3O2)cc1 (racemic) | 7.1 | 30.1 | 100 | > 100 | > 20 | 10.2 | > 100 | > 20 | 100 | 56 | > 20 | – | – | – | – | – | – | – | – | Activity [5]: 40.8%; inhibition (INH) [6]: Not_active; Activity [9]: 58%
2 | CSc1ccc(OCC2Cn3cc([N+](=O)[O-])nc3O2)cc1 (racemic) | 0.4 | 2.9 | 90.4 | > 100 | 1.8 | 1 | > 100 | 3.4 | 55.8 | > 50 | 1.5 | 0.4 | > 100 | 0.7 | > 250 | Active | 0.3 | 81 | 0.7 | –
3 | CSc1ccc(OCc2nccn2C)cc1 | > 20 | 34.5 | 100 | > 100 | > 20 | > 20 | > 91.1 | > 20 | 100 | > 50 | > 20 | – | – | – | – | – | – | – | – | activity at 0.5 h, 25 µM (hERG (KCNH2) [21]): 83%
4 | Cn1c([N+](=O)[O-])cnc1COc1ccc(S(C)(=O)=O)cc1 [FEXINIDAZOLE SULFONE] | 5.6 | 42.2 | 100 | > 100 | 9.4 | 3.8 | > 100 | 1.7 | 100 | > 50 | 5.9 | – | – | – | – | – | – | – | – | Activity [22]: Non-toxic; Activity [23]: Non-toxic
5 | CSc1ccc(OC[C@@H]2Cn3cc([N+](=O)[O-])nc3O2)cc1 | 0.5 | > 6.2 | 97 | > 92.2 | 1.2 | 1.1 | > 68.5 | 3.1 | 67.5 | > 50 | 1.4 | 0.4 | > 88 | 0.5 | > 220 | Active | 0.4 | 87 | 0.6 | –
6 | CCCCCCCCCCCCCCCCOP(=O)([O-])OCC[N+](C)(C)C [MILTEFOSINE] | > 40 | – | – | 81.5 | 22 | 6.9 | 9.9 | 7 | – | – | 17.8 | > 20 | > 40 | 3.2 | – | – | 2.7 | – | 9.6 | Activity (Leishmania donovani [24]): inactive
